Laboratory results: ChEMBL document CHEMBL4689842, “EUbOPEN Chemogenomics Library wave 1” (2021)
“And” between values parts separate entries of the source, which are not always exact repeats. Equal entries are not always repeated.

Test system: U2OS
Assay: Multiplex assay against U2OS
Format: toxicity, cell-based
Details: human, 10 µM, compound concentration 10 uM
Summary of the method: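 Live cells carried four stains from seeding: Hoechst33342, BioTracker Green Microtubule Cytoskeleton Dye, MitoTracker Red and Annexin V Alexa Fluor 680. They were imaged on a CQ1 microscope at 37°C and 5% CO2 after compound addition. Using CellPathfinder machine-learning gating, cells were split into Hoechst high-intensity objects or normal cells, normal cells into healthy, pyknosed or fragmented nuclei, and pyknosed cells into mitotic or apoptotic; tubulin, mitochondrial-mass and membrane-permeability phenotypes are per cents of healthy-nucleus cells.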

For `CCN(CC)S(=O)(=O)Nc1cccc(-c2ccc3c(NC(=O)C4CC4)n[nH]c3c2)c1`, the “Population Apoptotic (%)” value (12 h, replicate 1) was 45% and 28%, the “Population Fragmented Nuclei (%)” value (12 h, replicate 1) was 7% and 4% and the “Population Healthy Nuclei (%)” value (12 h, replicate 1) was 83% and 87%. The “Population Hoechst High Intensity Objects (%)” value (12 h, replicate 1) was 2% and 3%, the “Population Membrane Permeable-Phenotype (%)” value (12 h, replicate 1) was 16% and 7% and the “Population Mitochondria Different-Phenotype (%)” value (12 h, replicate 1) was 10% and 26%. The “Population Mitotic Cells (%)” value (12 h, replicate 1) was 55% and 71%, the “Population Normal (%)” value (12 h, replicate 1) was 97% and 96% and the “Population Pyknosed Nuclei (%)” value (12 h, replicate 1) was 9% and 8%. For the same compound, the “Population Tubulin-Different-Phenotype (%)” value (12 h, replicate 1) was 8% and 17%, the “Total Cell Count” value (12 h, replicate 1) was 177 and 289 and the “Population Apoptotic (%)” value (12 h, replicate 2) was 0% and 16%. The “Population Fragmented Nuclei (%)” value (12 h, replicate 2) was 9% and 8%, the “Population Healthy Nuclei (%)” value (12 h, replicate 2) was 80% and 85% and the “Population Hoechst High Intensity Objects (%)” value (12 h, replicate 2) was 5% and 14%. The “Population Mitotic Cells (%)” value (12 h, replicate 2) was 100% and 83%, the “Population Normal (%)” value (12 h, replicate 2) was 94% and 85% and the “Population Pyknosed Nuclei (%)” value (12 h, replicate 2) was 10% and 5%. For the same compound, the “Population Tubulin-Different-Phenotype (%)” value (12 h, replicate 2) was 20% and 13%, the “Total Cell Count” value (12 h, replicate 2) was 120 and 259 and the “Population Apoptotic (%)” value (24 h, replicate 1) was 21%. For the same compound, the “Population Healthy Nuclei (%)” value (24 h, replicate 1) was 70% and 92%, the “Population Hoechst High Intensity Objects (%)” value (24 h, replicate 1) was 3% and 2% and the “Population Mitochondria Different-Phenotype (%)” value (24 h, replicate 1) was 13% and 26%. The “Population Mitotic Cells (%)” value (24 h, replicate 1) was 78%, the “Population Normal (%)” value (24 h, replicate 1) was 96% and 97% and the “Population Pyknosed Nuclei (%)” value (24 h, replicate 1) was 21%. The “Total Cell Count” value (24 h, replicate 1) was 241 and 253, the “Population Apoptotic (%)” value (24 h, replicate 2) was 20% and 28% and the “Population Fragmented Nuclei (%)” value (24 h, replicate 2) was 13% and 6%. The “Population Healthy Nuclei (%)” value (24 h, replicate 2) was 68% and 87%, the “Population Hoechst High Intensity Objects (%)” value (24 h, replicate 2) was 6% and 8% and the “Population Membrane Permeable-Phenotype (%)” value (24 h, replicate 2) was 18% and 6%. The “Population Mitochondria Different-Phenotype (%)” value (24 h, replicate 2) was 17% and 29%, the “Population Mitotic Cells (%)” value (24 h, replicate 2) was 79% and 71% and the “Population Normal (%)” value (24 h, replicate 2) was 93% and 91%. For the same compound, the “Population Tubulin-Different-Phenotype (%)” value (24 h, replicate 2) was 22% and the “Total Cell Count” value (24 h, replicate 2) was 134 and 195.
